Data published in ChEMBL document CHEMBL2417357, “Synthesis and antiprotozoal activities of benzyl phenyl ether diamidine derivatives” (Eur J Med Chem, 2013).
Activity calls are given as the source filed them. The rule behind the calls is not given here.

Experiments:
[1] = test system: Trypanosoma brucei rhodesiense; experiment: Antitrypanosomal activity against Trypanosoma brucei rhodesiense STIB900 infected in NMRI mouse assessed as cured animal at 5 mg/kg, ip administered for 4 days; assay type: functional, organism-based; set-up: dose 5 mg/kg
How it was run: (§1)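 Acute model in female NMRI mice infected with T. b. rhodesiense STIB900. Single daily doses given for four days, intraperitoneally or orally. Mice surviving 60 days post-infection without parasitaemia relapse counted as cured; result reported as cured/infected out of 4 mice per group, with mean survival in days.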

L6 = experiment: Cytotoxicity against rat L6 cells after 72 hrs by Alamar blue assay; assay type: cell-based; conditions: L6, 72 h
How it was run: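 Rat L6 myoblast cells; cytotoxic IC50 taken as the average of duplicate determinations.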

[2] = test system: Trypanosoma brucei rhodesiense; experiment: Antitrypanosomal activity against Trypanosoma brucei rhodesiense STIB900 infected in NMRI mouse assessed as mean survival days at 5 mg/kg, ip administered for 4 days; assay type: functional; conditions: route intraperitoneal
How it was run: (§2)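 Female NMRI mice, acute infection model with T. b. rhodesiense STIB900. Compound given as a single daily dose for four days, intraperitoneally or orally. Cure means survival to 60 days post-infection without parasitaemia relapse. Mean survival recorded in days.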

Leishmania donovani = experiment: Antileishmanial activity against amastigotes of Leishmania donovani MHOM/SD/62/IS-CL2D; assay type: functional, organism-based
How it was run: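 Axenic amastigotes of L. donovani MHOM/SD/62/IS-CL2D; IC50 taken as the average of at least two determinations.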

[3] = Selectivity index, ratio of IC50 for rat L6 cells to IC50 for amastigotes of Leishmania donovani; assay type: toxicity, cell-based; conditions: read-out: Ratio IC50
How it was run: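 SI = IC50 in rat L6 myoblasts / IC50 against L. donovani MHOM/SD/62/IS-CL2D axenic amastigotes. The amastigote IC50 is the average of at least two determinations; the L6 IC50 is the average of duplicates.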

[4] = Selectivity index, ratio of IC50 for rat L6 cells to IC50 for chloroquine-resistant Plasmodium falciparum K1; assay type: toxicity, cell-based; conditions: read-out: Ratio IC50
How it was run: (§3)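 SI = IC50 in rat L6 myoblasts / IC50 against the parasite (T. b. rhodesiense STIB900 or P. falciparum K1). Each IC50 is the average of duplicate determinations.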

Plasmodium falciparum = experiment: Antiplasmodial activity against chloroquine-resistant Plasmodium falciparum K1; assay type: functional, organism-based
How it was run: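 Chloroquine-resistant K1 strain tested in vitro. IC50 is the average of duplicate determinations.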

[5] = Selectivity index, ratio of IC50 for rat L6 cells to IC50 for Trypanosoma brucei rhodesiense STIB900; assay type: toxicity, cell-based; conditions: read-out: Ratio IC50; how it was run: as §3
[6] = test system: Trypanosoma brucei rhodesiense; experiment: Antitrypanosomal activity against Trypanosoma brucei rhodesiense STIB900 after 72 hrs by Alamar blue assay; assay type: functional, organism-based; conditions: STIB900, 72 h
[7] = test system: Trypanosoma brucei rhodesiense; experiment: Antitrypanosomal activity against Trypanosoma brucei rhodesiense STIB900 infected in NMRI mouse assessed as cured animal at 25 mg/kg, po administered for 4 days; assay type: functional, organism-based; set-up: dose 25 mg/kg; how it was run: as §1
[8] = test system: Trypanosoma brucei rhodesiense; experiment: Antitrypanosomal activity against Trypanosoma brucei rhodesiense STIB900 infected in NMRI mouse assessed as mean survival days at 25 mg/kg, po administered for 4 days; assay type: functional; how it was run: as §2

| Structure (SMILES) | Activity [1] | IC50 (L6) [µM] | MSD [2] [days] | IC50 (Leishmania donovani) [µM] | selectivity ratio [3] | selectivity ratio [4] | IC50 (Plasmodium falciparum) [µM] | selectivity ratio [5] | IC50 [6] [µM] | Activity [7] | MSD [8] [days] |
| --- | --- | --- | --- | --- | --- | --- | --- | --- | --- | --- | --- |
| N=C(N)c1ccc(COc2cccc(C(=N)N)c2)cc1 | inactive | 19.3 | 19 | 42.1 | < 1 | 99 | 0.195 | 694 | 0.028 |  |  |
| COc1cc(C(=N)N)ccc1OCc1cccc(C(=N)N)c1 | inactive | 85.4 | 22 | 28.6 | 3 | 2760 | 0.031 | 4400 | 0.019 |  |  |
| N=C(N)c1ccc(COc2c(Br)cc(C(=N)N)cc2Br)cc1 | inactive | 21.5 | 30 | 4.09 | 5 | 849 | 0.025 | 1260 | 0.017 |  |  |
| COc1cc(C(=N)N)cc(Br)c1OCc1cccc(C(=N)N)c1.Cl.Cl | inactive | 21.6 | >45.75 | 11.4 | < 2 | 747 | 0.0289 | 4070 | 0.005 |  |  |
| N=C(N)c1cccc(COc2c(Cl)cc(C(=N)N)cc2Cl)c1 | inactive | 0.57 | 27.5 | 6.51 | < 1 | 3 | 0.185 | 57 | 0.01 |  |  |
| N=C(N)c1cccc(COc2c(I)cc(C(=N)N)cc2I)c1 | inactive | 19.3 | 21.25 | 1.39 | 14 | 291 | 0.0664 | 5680 | 0.003 |  |  |
| CO/N=C(\N)c1cccc(COc2c(Cl)cc(/C(N)=N/OC)cc2Cl)c1.Cl.Cl.Cl.Cl |  | 108 |  | > 50 | < 2 | 18 | 5.91 | 2 | 60.1 | inactive | 21.75 |
| Cl.Cl.N/C(=N\O)c1ccc(COc2ccc(/C(N)=N/O)cc2I)cc1 |  | 18.1 |  | > 100 | < 1 | 3 | 5.29 | < 1 | 25.8 | inactive | 29.75 |
| N=C(N)c1cccc(COc2c(Br)cc(C(=N)N)cc2Br)c1 | inactive | 4.7 | >35.25 | 3.37 | 1 | 39 | 0.12 | 1270 | 0.004 |  |  |
| COc1cc(C(=N)N)cc(I)c1OCc1cccc(C(=N)N)c1.Cl | inactive | 18.6 | 35.75 | 6.01 | 3 | 760 | 0.0245 | 6210 | 0.003 |  |  |
| COc1cc(C(=N)N)cc(OC)c1OCc1ccc(C(=N)N)cc1.Cl.Cl | inactive | 209 | 15 | > 100 | < 2 | 1180 | 0.177 | 1910 | 0.11 |  |  |
| Cl.Cl.N=C(N)c1cccc(COc2ccc(C(=N)N)cc2[N+](=O)[O-])c1 | inactive | 10.8 | 23.25 | 11.3 | < 1 | 592 | 0.018 | 324 | 0.034 |  |  |
| COc1cc(C(=N)N)cc(OC)c1OCc1cccc(C(=N)N)c1.Cl.Cl | inactive | 96 | 16.25 | > 100 | < 1 | 416 | 0.231 | 524 | 0.183 |  |  |
| N=C(N)c1ccc(COc2c(I)cc(C(=N)N)cc2I)cc1 | inactive | 13.8 | 24.5 | 1.6 | 9 | 746 | 0.019 | 1170 | 0.012 |  |  |
| CO/N=C(\N)c1cccc(COc2ccc(/C(N)=N/OC)cc2Br)c1.Cl.Cl |  | 99.4 |  | 5.66 | 17 | < 10 | > 9.96 | 1 | 79.1 | Active | >60 |
| CO/N=C(\N)c1cccc(COc2ccc(/C(N)=N/OC)cc2Cl)c1.Cl.Cl.Cl |  | 89.6 |  | > 100 | < 1 | < 9 | > 10.2 | 3 | 26.1 | inactive | 29.25 |
| Cl.Cl.N/C(=N\O)c1cccc(COc2ccc(/C(N)=N/O)cc2Br)c1 |  | 4.39 |  | > 100 | < 1 | < 1 | 5.8 | < 1 | 14.7 | inactive | 12.75 |
| COc1cc(/C(N)=N/O)cc(OC)c1OCc1ccc(/C(N)=N/O)cc1.Cl.Cl |  | 56.8 |  | 34.1 | 1.67 | 5.11 | 11.1 | < 1 | 161 | inactive | 14.5 |
| N=C(N)c1ccc(COc2ccc(C(=N)N)cc2Br)cc1 | inactive | 4.99 | 29 | 2.02 | 2 | 1250 | 0.004 | 322 | 0.016 |  |  |
| CO/N=C(\N)c1cccc(COc2c(I)cc(/C(N)=N/OC)cc2I)c1.Cl.Cl |  | 27.5 |  | 44.2 | < 1 | < 4 | > 7.1 | 1 | 26.3 | inactive | 19.75 |
| Cl.Cl.N/C(=N\O)c1ccc(COc2ccc(/C(N)=N/O)cc2Br)cc1 |  | 6.6 |  | > 100 | < 1 | < 1 | > 11.1 | < 1 | 24 | inactive | 28.75 |
| CO/N=C(\N)c1cccc(COc2c(Br)cc(/C(N)=N/OC)cc2Br)c1.Cl.Cl |  | 54.7 |  | > 50 | < 1 | 8 | 6.79 | < 1 | 69.7 | inactive | >31.5 |
| COc1cc(/C(N)=N/O)cc(OC)c1OCc1cccc(/C(N)=N/O)c1.Cl.Cl |  | 70.7 |  | > 100 | < 1 | < 6 | > 11.5 | < 1 | 157 | inactive | 16.5 |
